Measured values reported in ChEMBL document CHEMBL1139324, “Chemical modification and biological evaluation of new semisynthetic derivatives of 28,29-Didehydronystatin A1 (S44HP), a genetically engineered antifungal polyene macrolide antibiotic” (J Med Chem, 2009).
Converted amounts (≈) assume the structure as drawn.

Columns and labels:
Vanrija humicola = assay: Antifungal activity against Cryptococcus humicolus ATCC 9949 after 48 hrs by broth microdilution method; format: functional; conditions: ATCC 9949, 48 h
Summary of the method: (§1)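 Yeast susceptibility by broth microdilution per NCCLS M27-A in 96-well plates. MIC is the lowest concentration inhibiting growth. Where repeat runs fully coincided, a single value is reported.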

Aspergillus niger = assay: Antifungal activity against Aspergillus niger ATCC 16404 after 48 hrs by broth microdilution method; format: functional; conditions: ATCC 16404, 48 h
Summary of the method: (§2)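 Susceptibility of filamentous fungi (molds) by broth microdilution per NCCLS M38-A in 96-well microplates. The MIC is read as the lowest inhibitory concentration. It is given as one number when replicate data fully agreed.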

Candida albicans [1] = assay: Antifungal activity against Candida albicans ATCC 14053 after 48 hrs by broth microdilution method; format: functional; conditions: ATCC 14053, 48 h; summary of the method: as §1
[2] = Toxicity against human erythrocytes assessed as hemolytic activity at 5 ug/ml; format: cell-based, Erythrocyte; conditions: read-out: Activity
Summary of the method: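 Lysis of erythrocytes in defibrinated human blood was measured under buffered conditions with compound at 5 µg/mL. Percent hemolysis is the mean of blood samples from two donors.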

Fusarium oxysporum = assay: Antifungal activity against Fusarium oxysporum VKM F-140 after 48 hrs by broth microdilution method; format: functional; summary of the method: as §2
Candida albicans [3] = assay: Antifungal activity against Candida albicans ATCC 10231after 48 hrs by broth microdilution method; format: functional; conditions: ATCC 10231, 48 h
[4] = Toxicity in Candida albicans ATCC 14053 infected iv dosed (C57BL/6xDBA/2)F1 B6D2F1 mouse; format: organism-based; conditions: in vivo

SMILES	MIC (Vanrija humicola) [µg/mL]	MIC (Aspergillus niger) [µg/mL]	MIC (Candida albicans [1]) [µg/mL]	MIC (Fusarium oxysporum) [µg/mL]	MIC50 (Candida albicans [3]) [µg/mL]	MIC90 (Candida albicans [3]) [µg/mL]	hemolysis at 5 ug/ml [2] [%]	LD50 [4] [mg/kg]	MTD [4] [mg/kg]
C[C@@H]1[C@H](O)[C@@H](C)/C=C/C=C/C=C/C=C/C=C/C=C/C=C/[C@H](O[C@H]2O[C@@H](C)[C@H](O)[C@@H](N)[C@H]2O)C[C@@H]2O[C@](O)(C[C@@H](O)[C@H](O)CC[C@@H](O)C[C@@H](O)C[C@@H](O)CC(=O)O[C@H]1C)C[C@H](O)[C@H]2C(=O)N[C@H]1[C@H](O)[C@@H](O)[C@H](CO)O[C@H]1O	1 (≈ 0.921 µM)	2 (≈ 1.84 µM)	1 (≈ 0.921 µM)	8 (≈ 7.37 µM)	–	–	3	–	–
C[C@@H]1[C@H](O)[C@@H](C)/C=C/C=C/C=C/C=C/C=C/C=C/C=C/[C@H](O[C@H]2O[C@@H](C)[C@H](O)[C@@H](NC[C@]3(O)OC[C@@H](O)[C@@H](O)[C@@H]3O)[C@H]2O)C[C@@H]2O[C@](O)(C[C@@H](O)[C@H](O)CC[C@@H](O)C[C@@H](O)C[C@@H](O)CC(=O)O[C@H]1C)C[C@H](O)[C@H]2C(=O)O	1 (≈ 0.921 µM)	2 (≈ 1.84 µM)	1 (≈ 0.921 µM)	8 (≈ 7.36 µM)	–	–	5	–	–
C[C@@H]1[C@H](O)[C@@H](C)/C=C/C=C/C=C/C=C/C=C/C=C/C=C/[C@H](O[C@H]2O[C@@H](C)[C@H](O)[C@@H](NC[C@]3(O)OC[C@@H](O)[C@H](O)[C@@H]3O)[C@H]2O)C[C@@H]2O[C@](O)(C[C@@H](O)[C@H](O)CC[C@@H](O)C[C@@H](O)C[C@@H](O)CC(=O)O[C@H]1C)C[C@H](O)[C@H]2C(=O)O	1 (≈ 0.921 µM)	2 (≈ 1.84 µM)	1 (≈ 0.921 µM)	8 (≈ 7.36 µM)	–	–	8	–	–
C[C@@H]1[C@H](O)[C@@H](C)/C=C/C=C/C=C/C=C/C=C/C=C/C=C/[C@H](O[C@H]2O[C@@H](C)[C@H](O)[C@@H](N)[C@H]2O)C[C@@H]2O[C@](O)(C[C@@H](O)[C@H](O)CC[C@@H](O)C[C@@H](O)C[C@@H](O)CC(=O)O[C@H]1C)C[C@H](O)[C@H]2C(=O)O	1 (≈ 1.08 µM)	1 (≈ 1.08 µM)	1 (≈ 1.08 µM)	4 (≈ 4.33 µM)	0.12 (≈ 0.13 µM)	0.4 (≈ 0.433 µM)	41	2.2	0.64
C[C@@H]1[C@H](O)[C@@H](C)/C=C/C=C/C=C/C=C/C=C/C=C/C=C/[C@H](O[C@H]2O[C@@H](C)[C@H](O)[C@@H](NCCCN)[C@H]2O)C[C@@H]2O[C@](O)(C[C@@H](O)[C@H](O)CC[C@@H](O)C[C@@H](O)C[C@@H](O)CC(=O)O[C@H]1C)C[C@H](O)[C@H]2C(=O)O	4 (≈ 4.08 µM)	4 (≈ 4.08 µM)	2 (≈ 2.04 µM)	4 (≈ 4.08 µM)	–	–	45	–	–
C[C@@H]1[C@H](O)[C@@H](C)/C=C/C=C/C=C/C=C/C=C/C=C/C=C/[C@H](O[C@H]2O[C@@H](C)[C@H](O)[C@@H](NC[C@]3(O)OC[C@@H](O)[C@@H](O[C@@H]4O[C@H](CO)[C@H](O)[C@H](O)[C@H]4O)[C@@H]3O)[C@H]2O)C[C@@H]2O[C@](O)(C[C@@H](O)[C@H](O)CC[C@@H](O)C[C@@H](O)C[C@@H](O)CC(=O)O[C@H]1C)C[C@H](O)[C@H]2C(=O)O	2 (≈ 1.6 µM)	2 (≈ 1.6 µM)	2 (≈ 1.6 µM)	8 (≈ 6.41 µM)	–	–	4	–	–
C[C@@H]1[C@H](O)[C@@H](C)/C=C/C=C/C=C/C=C/C=C/C=C/C=C/[C@H](O[C@H]2O[C@@H](C)[C@H](O)[C@@H](N)[C@H]2O)C[C@@H]2O[C@](O)(C[C@@H](O)[C@H](O)CC[C@@H](O)C[C@@H](O)C[C@@H](O)CC(=O)O[C@H]1C)C[C@H](O)[C@H]2C(=O)NCCCN(C)C	1 (≈ 0.992 µM)	2 (≈ 1.98 µM)	1 (≈ 0.992 µM)	2 (≈ 1.98 µM)	0.08 (≈ 0.0793 µM)	0.3 (≈ 0.298 µM)	2	16.4	11.9
C[C@@H]1[C@H](O)[C@@H](C)/C=C/C=C/C=C/C=C/C=C/C=C/C=C/[C@H](O[C@H]2O[C@@H](C)[C@H](O)[C@@H](N(CCCN)CCCN)[C@H]2O)C[C@@H]2O[C@](O)(C[C@@H](O)[C@H](O)CC[C@@H](O)C[C@@H](O)C[C@@H](O)CC(=O)O[C@H]1C)C[C@H](O)[C@H]2C(=O)O	1 (≈ 0.963 µM)	1 (≈ 0.963 µM)	1 (≈ 0.963 µM)	1 (≈ 0.963 µM)	0.04 (≈ 0.0385 µM)	0.13 (≈ 0.125 µM)	15	–	–
C[C@@H]1[C@H](O)[C@@H](C)/C=C/C=C/C=C/C=C/C=C/C=C/C=C/[C@H](O[C@@H]2O[C@H](C)[C@@H](O)[C@H](N)[C@@H]2O)C[C@@H]2O[C@](O)(C[C@@H](O)C[C@@H](O)[C@H](O)CC[C@@H](O)C[C@@H](O)CC(=O)O[C@H]1C)C[C@H](O)[C@H]2C(=O)O [AMPHOTERICIN B]	1 (≈ 1.08 µM)	1 (≈ 1.08 µM)	1 (≈ 1.08 µM)	4 (≈ 4.33 µM)	0.11 (≈ 0.119 µM)	0.36 (≈ 0.39 µM)	30	2.8	2.01

More lines, main results first:

MIC (Vanrija humicola) [µg/mL]	MIC (Aspergillus niger) [µg/mL]	MIC (Candida albicans [1]) [µg/mL]	MIC (Fusarium oxysporum) [µg/mL]	MIC50 (Candida albicans [3]) [µg/mL]	MIC90 (Candida albicans [3]) [µg/mL]	SMILES	hemolysis at 5 ug/ml [2] [%]	LD50 [4] [mg/kg]	MTD [4] [mg/kg]
2 (≈ 1.95 µM)	2 (≈ 1.95 µM)	2 (≈ 1.95 µM)	4 (≈ 3.9 µM)	–	–	COC(=O)[C@H](CO)NC(=O)[C@H]1[C@@H]2C[C@@H](O[C@H]3O[C@@H](C)[C@H](O)[C@@H](N)[C@H]3O)/C=C/C=C/C=C/C=C/C=C/C=C/C=C/[C@H](C)[C@@H](O)[C@@H](C)[C@H](C)OC(=O)C[C@H](O)C[C@H](O)C[C@H](O)CC[C@@H](O)[C@H](O)C[C@](O)(C[C@@H]1O)O2	14	–	–
2 (≈ 1.93 µM)	2 (≈ 1.93 µM)	1 (≈ 0.965 µM)	4 (≈ 3.86 µM)	0.13 (≈ 0.125 µM)	0.52 (≈ 0.502 µM)	C[C@@H]1[C@H](O)[C@@H](C)/C=C/C=C/C=C/C=C/C=C/C=C/C=C/[C@H](O[C@H]2O[C@@H](C)[C@H](O)[C@@H](N)[C@H]2O)C[C@@H]2O[C@](O)(C[C@@H](O)[C@H](O)CC[C@@H](O)C[C@@H](O)C[C@@H](O)CC(=O)O[C@H]1C)C[C@H](O)[C@H]2C(=O)N1CCN(CCO)CC1	2	–	–
1 (≈ 1.07 µM)	2 (≈ 2.13 µM)	2 (≈ 2.13 µM)	8 (≈ 8.54 µM)	–	–	CNC(=O)[C@H]1[C@@H]2C[C@@H](O[C@H]3O[C@@H](C)[C@H](O)[C@@H](N)[C@H]3O)/C=C/C=C/C=C/C=C/C=C/C=C/C=C/[C@H](C)[C@@H](O)[C@@H](C)[C@H](C)OC(=O)C[C@H](O)C[C@H](O)C[C@H](O)CC[C@@H](O)[C@H](O)C[C@](O)(C[C@@H]1O)O2	5	–	–
2 (≈ 2.17 µM)	4 (≈ 4.33 µM)	2 (≈ 2.17 µM)	4 (≈ 4.33 µM)	–	–	C[C@@H]1[C@H](O)[C@@H](C)/C=C/C=C/C=C/C=C/C=C/C=C/C=C/[C@H](O[C@H]2O[C@@H](C)[C@H](O)[C@@H](N)[C@H]2O)C[C@@H]2O[C@](O)(C[C@@H](O)[C@H](O)CC[C@@H](O)C[C@@H](O)C[C@@H](O)CC(=O)O[C@H]1C)C[C@H](O)[C@H]2C(N)=O	8	–	–
1 (≈ 0.991 µM)	2 (≈ 1.98 µM)	1 (≈ 0.991 µM)	4 (≈ 3.96 µM)	0.15 (≈ 0.149 µM)	0.36 (≈ 0.357 µM)	CCOC(=O)CNC(=O)[C@H]1[C@@H]2C[C@@H](O[C@H]3O[C@@H](C)[C@H](O)[C@@H](N)[C@H]3O)/C=C/C=C/C=C/C=C/C=C/C=C/C=C/[C@H](C)[C@@H](O)[C@@H](C)[C@H](C)OC(=O)C[C@H](O)C[C@H](O)C[C@H](O)CC[C@@H](O)[C@H](O)C[C@](O)(C[C@@H]1O)O2	38	–	–
2 (≈ 1.95 µM)	4 (≈ 3.9 µM)	2 (≈ 1.95 µM)	4 (≈ 3.9 µM)	–	–	COC(=O)C(CO)NC(=O)[C@H]1[C@@H]2C[C@@H](O[C@H]3O[C@@H](C)[C@H](O)[C@@H](N)[C@H]3O)/C=C/C=C/C=C/C=C/C=C/C=C/C=C/[C@H](C)[C@@H](O)[C@@H](C)[C@H](C)OC(=O)C[C@H](O)C[C@H](O)C[C@H](O)CC[C@@H](O)[C@H](O)C[C@](O)(C[C@@H]1O)O2 (stereo not given in full)	4	–	–
1 (≈ 1.02 µM)	2 (≈ 2.04 µM)	1 (≈ 1.02 µM)	2 (≈ 2.04 µM)	0.09 (≈ 0.0917 µM)	0.27 (≈ 0.275 µM)	C[C@@H]1[C@H](O)[C@@H](C)/C=C/C=C/C=C/C=C/C=C/C=C/C=C/[C@H](O[C@H]2O[C@@H](C)[C@H](O)[C@@H](N)[C@H]2O)C[C@@H]2O[C@](O)(C[C@@H](O)[C@H](O)CC[C@@H](O)C[C@@H](O)C[C@@H](O)CC(=O)O[C@H]1C)C[C@H](O)[C@H]2C(=O)NCCCO	4	–	–
4 (≈ 4.14 µM)	4 (≈ 4.14 µM)	2 (≈ 2.07 µM)	4 (≈ 4.14 µM)	–	–	C[C@@H]1[C@H](O)[C@@H](C)/C=C/C=C/C=C/C=C/C=C/C=C/C=C/[C@H](O[C@H]2O[C@@H](C)[C@H](O)[C@@H](N)[C@H]2O)C[C@@H]2O[C@](O)(C[C@@H](O)[C@H](O)CC[C@@H](O)C[C@@H](O)C[C@@H](O)CC(=O)O[C@H]1C)C[C@H](O)[C@H]2C(=O)NCCO	3	–	–
